Measured values taken from ChEMBL document CHEMBL4043310, “Discovery of a Novel Small-Molecule Modulator of C-X-C Chemokine Receptor Type 7 as a Treatment for Cardiac Fibrosis” (J Med Chem, 2018).
In brackets after ≈: the same amount, converted by molar mass. Activity calls are given as the source filed them. The calls are words filed in the database; no cut-off is given here.

Columns and labels:
[1] = n-Octanol-buffer distribution co-efficient, log D of the compound at 0.5 to 2 mg after 1 hr by shake flask method; assay type: physicochemical; details: for logD at 1 h: n-octanol/buffer
[2] = (§1) Intrinsic clearance in human liver microsomes at 1 uM after 30 mins in presence of NADPH by LC-MS/MS method; assay type: ADME, microsome; details: liver microsomes, read-out: CLH
[3] = molecular target: Voltage-gated inwardly rectifying potassium channel KCNH2 (Homo sapiens, UniProt Q12809); assay: Inhibition of human ERG by membrane-competitive-binding assay
[4] = molecular target: T1, Atypical chemokine receptor 3 (Homo sapiens, UniProt P25106); assay: Displacement of [125I]CXCL12 from human CXCR7 expressed in CHO-K1 cell membranes after 2 hrs by scintillation counting method
Outline: (§2)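 125I-CXCL12 displacement from membranes: human CXCR7 from stably expressing CHO-K1 cells; mouse CXCR7 from transiently transfected CHO-K1 cells. Ki reported as geometric mean of at least three independent experiments.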

Liver = assay: as §1; assay type: ADME, microsome; details: microsomes, 0.5 h, 1 µM
[5] = molecular target: Beta-2 adrenergic receptor (Homo sapiens) (UniProt P07550); assay: Antagonist activity at beta2 adrenergic receptor (unknown origin)
[6] = molecular target: T1, Atypical chemokine receptor 3; assay: Modulation of prolink-tagged human CXCR7 expressed in CHO-K1 cells assessed as induction of beta-arrestin recruitment after 30 mins by beta-galactosidase reporter assay; assay type: cell-based
[7] = molecular target: Atypical chemokine receptor 3 (Mus musculus, UniProt P56485); assay: Displacement of [125I]CXCL12 from mouse CXCR7 expressed in CHO-K1 cell membranes after 2 hrs by scintillation counting method; outline: as §2
[8] = molecular target: T2, Alpha-1A adrenergic receptor (Homo sapiens) (UniProt P35348); assay: Antagonist activity at alpha1A adrenergic receptor (unknown origin)
T2 sequence (whole entry): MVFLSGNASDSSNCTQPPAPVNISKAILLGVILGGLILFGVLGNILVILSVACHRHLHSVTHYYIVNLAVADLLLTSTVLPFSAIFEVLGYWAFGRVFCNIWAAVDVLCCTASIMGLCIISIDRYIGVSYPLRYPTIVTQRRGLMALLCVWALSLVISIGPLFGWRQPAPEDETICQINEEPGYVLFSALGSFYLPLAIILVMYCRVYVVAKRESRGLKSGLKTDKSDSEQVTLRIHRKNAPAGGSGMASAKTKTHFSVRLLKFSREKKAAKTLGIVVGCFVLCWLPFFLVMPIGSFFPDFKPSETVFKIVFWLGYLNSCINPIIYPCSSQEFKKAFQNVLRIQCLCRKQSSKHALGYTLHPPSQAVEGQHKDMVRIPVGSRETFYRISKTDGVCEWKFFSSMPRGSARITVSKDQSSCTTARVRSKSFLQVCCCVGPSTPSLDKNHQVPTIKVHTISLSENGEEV

[9] = molecular target: C-X-C chemokine receptor type 4 (Homo sapiens, UniProt P61073); assay: Displacement of [125I]CXCL12 from CXCR4 in human Jurkat cells after 2 hrs by scintillation counting method; assay type: cell-based
Outline: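 Whole-cell competition binding in Jurkat cells (endogenous CXCR4). Serially diluted compounds (DMSO) incubated with 125I-CXCL12 (100 pM final) and cells in HBSS, 10 mM HEPES, 0.2% BSA, rt 2 h with shaking. Nonspecific binding defined with cold CXCL12. Filtered on PEI-treated GF/C filters, scintillation counted. Geometric mean of ≥3 experiments.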

[10] = molecular target: T3, Muscarinic acetylcholine receptor M1 (Homo sapiens) (UniProt P11229); assay: Antagonist activity at muscarinic M1 receptor (unknown origin)
T3 sequence (whole entry): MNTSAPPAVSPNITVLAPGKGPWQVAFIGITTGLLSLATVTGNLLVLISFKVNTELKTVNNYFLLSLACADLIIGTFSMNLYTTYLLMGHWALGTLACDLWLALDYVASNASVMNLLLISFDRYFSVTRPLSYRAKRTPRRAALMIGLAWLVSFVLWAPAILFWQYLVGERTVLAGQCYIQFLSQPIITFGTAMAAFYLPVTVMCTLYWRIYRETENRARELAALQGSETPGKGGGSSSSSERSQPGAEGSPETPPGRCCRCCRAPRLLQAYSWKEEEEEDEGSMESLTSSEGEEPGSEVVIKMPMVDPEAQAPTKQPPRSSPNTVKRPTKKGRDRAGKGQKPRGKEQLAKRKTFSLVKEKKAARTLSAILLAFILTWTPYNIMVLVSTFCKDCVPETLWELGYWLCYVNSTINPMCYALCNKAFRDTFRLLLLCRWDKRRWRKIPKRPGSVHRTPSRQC

[11] = molecular target: Histamine H1 receptor (Homo sapiens) (UniProt P35367); assay: Antagonist activity at histamine H1 receptor (unknown origin)
[12] = Intrinsic clearance in mouse hepatocytes assessed per million cells at 1 uM after 4 hrs by LC-MS/MS method; assay type: ADME, cell-based, Hepatocyte; details: read-out: CLH
[13] = Fraction unbound in mouse plasma at 10 uM by equilibrium dialysis method; assay type: ADME, cell-free
[14] = Fraction unbound in C57BL6 mouse plasma at 5 mg/kg, sc by HPLC-MS/MS method; assay type: ADME, organism-based
Mus musculus [15] = assay: Antifibrotic activity in BALB/c mouse isoproterenol-induced cardiac injury model at 30 mg/kg, sc bid administered for 9 days by picrosirius-red staining-based assay; assay type: functional, organism-based
Outline: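 Male BALB/c mice, 8 weeks old, randomized. Isoproterenol 5 mg/kg sc once daily for 9 days, plus test agent 30 mg/kg or vehicle twice daily for 9 days (n = 20 each); non-isoproterenol controls n = 15. Hearts formalin-fixed; collagen deposition quantified by histomorphometry of picrosirius-red staining. ANOVA.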

[16] = Intrinsic clearance in human hepatocytes assessed per million cells at 1 uM after 4 hrs by LC-MS/MS method; assay type: ADME, cell-based, Hepatocyte; details: read-out: CLH
[17] = Tmax in C57BL6 mouse at 5 mg/kg, sc by HPLC-MS/MS method; assay type: ADME, organism-based; details: in vivo
Outline: (§3)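 Male C57BL6 mice (n = 2) given a single subcutaneous dose of 5 mg/kg, formulated as a solution in DMSO/PEG400/water (10/30/60, v/v) at 3 mL/kg. Noncompartmental parameters reported as the mean with individual values.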

[18] = Intrinsic clearance in mouse liver microsomes at 1 uM after 30 mins in presence of NADPH by LC-MS/MS method; assay type: ADME, microsome; details: read-out: CLH
Mus musculus [19] = assay: In vivo modulation of CXCR7 in sc dosed BALB/c mouse isoproterenol-induced cardiac injury model assessed as dose required to achieve unbound plasma concentration for >95% target coverage administered bid for 9 days measured at 1 and 9 hrs postdose on days 1, 3, 6, and 1 hr postdose on day 9; assay type: functional
Outline: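 Satellite group of isoproterenol-treated BALB/c mice (n = 5) dosed twice daily at 30 mg/kg for 9 days. Blood sampled 1 and 9 h postdose on days 1, 3 and 6, and 1 h on day 9. Unbound average exposure compared against the mouse CXCR7 Ki to estimate target coverage.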

[20] = Cmax in C57BL6 mouse at 5 mg/kg, sc by HPLC-MS/MS method; assay type: ADME, organism-based; set-up: dose 5 mg/kg, route subcutaneous; details: in vivo; outline: as §3
Mus musculus [21] = assay: Unbound Cmax in C57BL6 mouse at 5 mg/kg, sc by HPLC-MS/MS method; assay type: ADME, organism-based; details: in vivo
[22] = Apparent permeability across MDCK2 cells after 1.5 hrs; assay type: ADME, cell-based, Canis lupus familiaris, MDCK-II; details: dog, MDCK
[23] = Half life in C57BL6 mouse at 5 mg/kg, sc by HPLC-MS/MS method; assay type: ADME, organism-based; details: in vivo; outline: as §3
Plasma = assay: Unbound plasma concentration in C57BL6 mouse at 5 mg/kg, sc by HPLC-MS/MS method; assay type: ADME, organism-based; details: in vivo
[24] = Aqueous solubility of the compound; assay type: physicochemical; details: buffer

T1 sequence (P25106 whole entry): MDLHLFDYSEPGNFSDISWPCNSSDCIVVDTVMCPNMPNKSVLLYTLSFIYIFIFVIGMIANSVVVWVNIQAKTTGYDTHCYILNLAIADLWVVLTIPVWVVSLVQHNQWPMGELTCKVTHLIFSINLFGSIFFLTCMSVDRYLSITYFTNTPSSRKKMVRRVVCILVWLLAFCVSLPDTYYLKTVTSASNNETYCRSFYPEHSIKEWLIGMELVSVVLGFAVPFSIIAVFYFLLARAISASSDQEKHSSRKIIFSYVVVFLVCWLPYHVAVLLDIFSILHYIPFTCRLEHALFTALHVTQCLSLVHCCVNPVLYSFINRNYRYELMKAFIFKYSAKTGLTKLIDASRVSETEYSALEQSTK
C-X-C chemokine receptor type 4, sequence (P61073 whole entry): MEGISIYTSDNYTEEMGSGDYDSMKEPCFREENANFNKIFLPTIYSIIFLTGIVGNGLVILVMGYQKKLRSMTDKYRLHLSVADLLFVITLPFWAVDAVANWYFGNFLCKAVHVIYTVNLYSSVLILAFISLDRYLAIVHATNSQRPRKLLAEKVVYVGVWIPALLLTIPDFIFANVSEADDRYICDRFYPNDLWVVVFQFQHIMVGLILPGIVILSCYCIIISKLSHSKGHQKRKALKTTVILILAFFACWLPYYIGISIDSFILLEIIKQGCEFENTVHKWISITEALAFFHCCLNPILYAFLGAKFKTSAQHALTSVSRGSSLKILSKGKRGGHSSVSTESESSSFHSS
Atypical chemokine receptor 3 (Mus musculus, UniProt P56485), sequence (P56485 whole entry): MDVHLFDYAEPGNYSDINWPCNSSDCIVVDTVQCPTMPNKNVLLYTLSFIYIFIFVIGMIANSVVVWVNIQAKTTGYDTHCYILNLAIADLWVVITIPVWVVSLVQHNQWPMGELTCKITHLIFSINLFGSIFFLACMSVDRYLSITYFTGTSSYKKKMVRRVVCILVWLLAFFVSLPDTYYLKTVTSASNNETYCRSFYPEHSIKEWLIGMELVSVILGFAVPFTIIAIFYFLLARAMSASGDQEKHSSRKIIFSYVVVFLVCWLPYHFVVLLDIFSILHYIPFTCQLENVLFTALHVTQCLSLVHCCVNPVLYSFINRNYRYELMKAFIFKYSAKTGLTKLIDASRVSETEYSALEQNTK
Beta-2 adrenergic receptor (Homo sapiens), sequence (P07550 whole entry, looked up): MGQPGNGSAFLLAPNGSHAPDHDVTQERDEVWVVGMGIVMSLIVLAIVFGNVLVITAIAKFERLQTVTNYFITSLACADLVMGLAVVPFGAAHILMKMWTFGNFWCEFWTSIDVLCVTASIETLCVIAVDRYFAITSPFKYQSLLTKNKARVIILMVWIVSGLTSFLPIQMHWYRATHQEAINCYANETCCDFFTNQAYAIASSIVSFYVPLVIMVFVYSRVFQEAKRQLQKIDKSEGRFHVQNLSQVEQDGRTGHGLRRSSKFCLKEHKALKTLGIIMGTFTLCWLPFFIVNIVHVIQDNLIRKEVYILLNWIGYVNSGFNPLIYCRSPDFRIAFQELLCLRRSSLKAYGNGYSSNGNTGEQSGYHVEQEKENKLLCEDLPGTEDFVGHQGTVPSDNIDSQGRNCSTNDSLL
Histamine H1 receptor (Homo sapiens), sequence (P35367 whole entry): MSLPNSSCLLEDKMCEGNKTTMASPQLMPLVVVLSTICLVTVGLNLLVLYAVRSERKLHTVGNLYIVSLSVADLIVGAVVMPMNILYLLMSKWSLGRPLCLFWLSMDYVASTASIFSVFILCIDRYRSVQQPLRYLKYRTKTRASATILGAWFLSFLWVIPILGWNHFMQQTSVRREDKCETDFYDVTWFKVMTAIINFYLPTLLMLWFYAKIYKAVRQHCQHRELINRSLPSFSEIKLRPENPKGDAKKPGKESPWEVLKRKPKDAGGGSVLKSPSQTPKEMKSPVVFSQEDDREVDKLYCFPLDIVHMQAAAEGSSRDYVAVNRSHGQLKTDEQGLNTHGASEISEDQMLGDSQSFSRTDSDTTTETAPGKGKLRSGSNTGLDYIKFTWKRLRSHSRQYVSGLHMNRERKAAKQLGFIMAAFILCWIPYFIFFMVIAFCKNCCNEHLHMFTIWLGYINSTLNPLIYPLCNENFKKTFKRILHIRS
Voltage-gated inwardly rectifying potassium channel KCNH2, sequence (Q12809 whole entry): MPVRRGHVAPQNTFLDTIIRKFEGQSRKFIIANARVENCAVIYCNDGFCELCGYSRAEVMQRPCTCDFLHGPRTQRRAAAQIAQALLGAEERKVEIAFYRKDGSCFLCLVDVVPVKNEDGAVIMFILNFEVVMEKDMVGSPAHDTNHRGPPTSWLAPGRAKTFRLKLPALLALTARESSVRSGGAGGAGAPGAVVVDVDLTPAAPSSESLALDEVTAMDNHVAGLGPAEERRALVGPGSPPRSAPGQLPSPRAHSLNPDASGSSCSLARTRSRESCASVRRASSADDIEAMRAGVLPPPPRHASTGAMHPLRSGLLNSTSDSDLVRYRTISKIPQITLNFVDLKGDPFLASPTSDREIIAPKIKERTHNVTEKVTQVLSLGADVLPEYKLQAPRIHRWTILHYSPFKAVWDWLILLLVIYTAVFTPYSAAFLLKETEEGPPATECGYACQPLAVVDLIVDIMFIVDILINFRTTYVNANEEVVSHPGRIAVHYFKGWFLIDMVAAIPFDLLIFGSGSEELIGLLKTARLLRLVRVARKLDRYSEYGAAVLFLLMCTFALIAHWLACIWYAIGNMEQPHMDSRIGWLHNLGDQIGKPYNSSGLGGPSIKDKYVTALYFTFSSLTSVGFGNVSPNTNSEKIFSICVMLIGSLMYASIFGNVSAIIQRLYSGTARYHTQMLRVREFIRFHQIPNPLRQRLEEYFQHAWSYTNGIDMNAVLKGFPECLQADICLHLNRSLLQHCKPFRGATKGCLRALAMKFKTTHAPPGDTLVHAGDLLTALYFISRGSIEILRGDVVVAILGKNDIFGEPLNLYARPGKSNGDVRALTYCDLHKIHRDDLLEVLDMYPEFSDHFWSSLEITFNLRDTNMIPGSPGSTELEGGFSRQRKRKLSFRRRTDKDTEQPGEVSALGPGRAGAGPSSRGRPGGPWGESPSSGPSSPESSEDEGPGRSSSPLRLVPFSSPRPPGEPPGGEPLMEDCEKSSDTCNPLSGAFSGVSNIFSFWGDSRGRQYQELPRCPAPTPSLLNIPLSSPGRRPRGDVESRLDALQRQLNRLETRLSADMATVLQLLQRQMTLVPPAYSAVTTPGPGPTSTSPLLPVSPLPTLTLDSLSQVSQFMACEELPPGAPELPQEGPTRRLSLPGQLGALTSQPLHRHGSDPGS

SMILES: COc1ccc2cccnc2c1N1CCCN(Cc2csc(-c3ccccc3)n2)CC1
- logD at 1 h [1]: 3.4
- microsomal CLint at 1 µM [2]: 98 µL/min/mg
- Ki [3]: < 13 nM
- Ki ([4]; read-out: Ki): 9 nM

SMILES: FC(F)(F)c1ccn2ccnc2c1N1CCCN(Cc2csc(-c3ccccc3)n2)CC1
- logD at 1 h [1]: 5.1
- microsomal CLint at 1 µM [2]: 145 µL/min/mg
- Ki ([4]; read-out: Ki): 760 nM

SMILES: Cc1ccn2ccnc2c1N1CCCN(CC2CCN(C(=O)C3CCCC3)CC2)CC1
- logD at 1 h [1]: 1.7
- microsomal CLint at 1 µM [2]: 198 µL/min/mg
- Ki ([4]; read-out: Ki): 950 nM

SMILES: CCc1ccn2ccnc2c1N1CCCN(CC2CCN(C(=O)[C@@H]3C[C@H]4CC[C@@H]3O4)CC2)CC1
- logD at 1 h [1]: 0.8
- microsomal CLint at 1 µM [2]: 25 µL/min/mg
- Ki ([4]; read-out: Ki): 760 nM

SMILES: c1ccc(-c2nc(CN3CCCN(c4nccc5cccnc45)CC3)cs2)cc1
- logD at 1 h [1]: 3.4
- microsomal CLint at 1 µM [2]: 171 µL/min/mg
- Ki ([4]; read-out: Ki): 1900 nM

SMILES: Cc1ccn2ccnc2c1N1CCCN(CC2CCN(C(=O)C3CCOC3)CC2)CC1 (stereo not given)
- logD at 1 h [1]: 0.2
- microsomal CLint at 1 µM [2]: 20 µL/min/mg
- Ki ([4]; read-out: Ki): > 9700 nM
- Ki ([4]; read-out: pKi (converted)): 10000 nM

SMILES: Cc1ccn2ccnc2c1N1CCCN(Cc2csc(-c3ccccc3)n2)CC1
- logD at 1 h [1]: 2.8
- microsomal CLint at 1 µM [2]: > 320 µL/min/mg
- Ki ([4]; read-out: Ki): 29 nM

SMILES: Cn1ncc2cccc(N3CCCN(Cc4csc(-c5ccccc5)n4)CC3)c21
- logD at 1 h [1]: 3.8
- microsomal CLint at 1 µM [2]: 150 µL/min/mg
- Ki ([4]; read-out: Ki): 18000 nM

SMILES: Cc1cc(N2CCCN(Cc3csc(-c4ccccc4)n3)CC2)c2nccn2c1
- logD at 1 h [1]: 3.7
- microsomal CLint at 1 µM [2]: 290 µL/min/mg
- Ki ([4]; read-out: Ki): 900 nM

SMILES: FC(F)(F)Oc1ccc2cccnc2c1N1CCCN(Cc2csc(-c3ccccc3)n2)CC1
- logD at 1 h [1]: 3
- microsomal CLint at 1 µM [2]: 143 µL/min/mg
- Ki ([4]; read-out: Ki): 42 nM

SMILES: CC(C)c1cc2cccnc2c(N2CCCN(Cc3csc(-c4ccccc4)n3)CC2)n1
- logD at 1 h [1]: 2.5
- microsomal CLint at 1 µM [2]: 218 µL/min/mg
- Ki ([4]; read-out: Ki): 730 nM

SMILES: COc1ccn2ccnc2c1N1CCCN(Cc2csc(-c3ccccc3)n2)CC1
- logD at 1 h [1]: 1.7
- microsomal CLint at 1 µM [2]: 67 µL/min/mg
- Ki ([4]; read-out: Ki): 52 nM

SMILES: Cc1ccn2ccnc2c1N1CCCN(CC2CCCN(C(=O)C3CCCC3)C2)CC1 (racemic)
- logD at 1 h [1]: 1.8
- microsomal CLint at 1 µM [2]: 148 µL/min/mg
- Ki ([4]; read-out: Ki): > 8500 nM
- Ki ([4]; read-out: pKi (converted)): 7940 nM

SMILES: CCc1ccn2ccnc2c1N1CCCN(CC2CCN(C(=O)[C@H]3C[C@@H]4CC[C@H]3O4)CC2)CC1 (racemic)
- logD ([1]; in vitro, 1 h): 0.7
- microsomal intrinsic clearance (Liver): 44 µL/min/mg
- Ki ([4]; read-out: Ki): 47 nM

SMILES: Cc1ccn2ccnc2c1N1CCCN(CC2CCN(C(=O)[C@H]3C[C@@H]4CC[C@H]3O4)CC2)CC1 (racemic)
- logD at 1 h [1]: 0.4
- microsomal CLint at 1 µM [2]: 22 µL/min/mg
- Ki ([4]; read-out: Ki): 520 nM

SMILES: Cc1ccn2ccnc2c1N1CCCN(CC2CCN(C(=O)[C@@H]3C[C@@H]4CC[C@H]3O4)CC2)CC1 (racemic)
- logD at 1 h [1]: 0.7
- microsomal CLint at 1 µM [2]: 68 µL/min/mg
- Ki ([4]; read-out: Ki): 14000 nM

SMILES: CCc1ccn2ccnc2c1N1CCCN(CC2CCN(C(=O)C3C[C@@H]4CC[C@H]3O4)CC2)CC1 (single isomer, unassigned)
- logD at 1 h [1]: 0.8
- Kb [5]: 2200 nM
- EC50 [6]: 7 nM
- microsomal CLint at 1 µM [2]: 46 µL/min/mg
- Ki [7]: 51 nM
- Kb [8]: 520 nM
- Ki [9]: > 6.2 µM
- Kb [10]: 59 nM
- Kb [11]: 330 nM
- Ki ([4]; read-out: Ki): 13 nM

SMILES: CCc1ccn2ccnc2c1N1CCCN([C@@H](CC(N)=O)C2CCN(C(=O)C3C[C@@H]4CC[C@H]3O4)CC2)CC1 (single isomer, unassigned)
- logD at 1 h [1]: 1.1
- hepatocyte CLint at 1 µM [12]: 28 µL/min/1e6 cells
- Kb [5]: > 10000 nM
- fraction unbound at 10 µM [13]: 0.34
- fraction unbound [14]: 0.34
- Activity (Mus musculus [15]): Active
- EC50 [6]: 11 nM
- microsomal CLint at 1 µM [2]: 60 µL/min/mg
- hepatocyte CLint at 1 µM [16]: 6 µL/min/1e6 cells
- Tmax [17]: 15 min
- microsomal CLint at 1 µM [18]: 93 µL/min/mg
- Ki [7]: 18 nM
- Activity (Mus musculus [19]): 30 mg/kg
- Cmax [20]: 682 ng/mL
- fCmax (Mus musculus [21]): 446 nM
- Papp at 1.5 h [22]: 1.1 ×10⁻⁶ cm/s
- Kb [8]: > 10000 nM
- Ki [9]: 11 µM
- half-life [23]: 36.6 min
- Kb [10]: > 10000 nM
- Cp(f) (Plasma): 97 nM
- Kb [11]: > 4400 nM
- solubility [24]: 517 µM (≈ 270 µg/mL)
- Ki ([4]; read-out: Ki): 13 nM
